“And” between values parts separate entries of the source, which are not always exact repeats. Equal entries are not always repeated.
Experiments:
Protein kinase C (PKC) [1] = assay: Inhibitory activity against protein kinase C of rat brain
Procedure, shortened: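 PKC purified from rat brain. The read-out was 32P transfer from 30 μM [γ-32P]ATP to histone IIIS (200 μg/mL) in 20 mM Hepes pH 7.5 with phosphatidylserine, 10 mM MgCl2, 100 μM CaCl2 and 47.5 μM EGTA, run 10 min at 30 °C. Reactions were TCA-precipitated, filtered and scintillation-counted. Lipid-independent activity was subtracted, and test levels were 4, 43 and 218 μM.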

[2] = Inhibition of c-AMP dependent kinase (PKA) catalytic subunit; parameters: species or system Bos taurus
Protein kinase C (PKC) [3] = assay: Displacement of [3H]PDBU from protein kinase C; type: protein assay, Rattus norvegicus
[4] = target: Protein kinase C delta type (Homo sapiens, UniProt Q05655); assay: Inhibition of protein kinase C delta
Procedure, shortened: (§1)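 Recombinant human enzyme expressed by baculovirus in SF9 cells, then partially purified by homogenizing the pellet in Tris pH 8 detergent buffer, spinning, and running a DEAE column with a 0–500 mM NaCl gradient, with the peak pooled. The reaction was [γ-32P]ATP (30 μM) incorporation into histone IIIS (200 μg/mL) with phosphatidylserine, Ca2+/EGTA and Mg2+ in Hepes pH 7.5, run 10 min at 30 °C. It was stopped with TCA and counted on filters. No-lipid background was subtracted, and compounds were tested at 4, 43 and 218 μM.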

[5] = target: Protein kinase C gamma type (Homo sapiens, UniProt P05129); assay: Inhibition of protein kinase C gamma; procedure, shortened: as §1
[6] = target: Protein kinase C alpha type (Homo sapiens, UniProt P17252); assay: Inhibition of protein kinase C alpha

Chain of Protein kinase C delta type (Q05655 whole entry): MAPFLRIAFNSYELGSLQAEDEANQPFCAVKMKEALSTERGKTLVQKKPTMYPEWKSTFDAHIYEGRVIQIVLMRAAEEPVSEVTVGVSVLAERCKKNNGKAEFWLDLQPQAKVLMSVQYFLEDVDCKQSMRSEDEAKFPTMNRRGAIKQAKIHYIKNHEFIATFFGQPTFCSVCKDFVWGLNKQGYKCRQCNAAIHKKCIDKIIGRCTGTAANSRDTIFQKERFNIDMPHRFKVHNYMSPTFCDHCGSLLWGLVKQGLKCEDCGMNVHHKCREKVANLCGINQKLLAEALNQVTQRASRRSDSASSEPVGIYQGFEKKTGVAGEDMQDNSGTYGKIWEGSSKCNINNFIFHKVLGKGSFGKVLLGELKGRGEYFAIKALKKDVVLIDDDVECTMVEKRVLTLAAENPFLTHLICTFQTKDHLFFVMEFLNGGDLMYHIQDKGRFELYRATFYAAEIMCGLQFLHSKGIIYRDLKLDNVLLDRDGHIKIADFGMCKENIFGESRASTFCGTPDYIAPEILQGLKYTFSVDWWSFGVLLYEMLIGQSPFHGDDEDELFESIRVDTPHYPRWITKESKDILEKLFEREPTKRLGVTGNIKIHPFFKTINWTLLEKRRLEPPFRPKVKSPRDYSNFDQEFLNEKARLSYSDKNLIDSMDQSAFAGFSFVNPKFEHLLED

SMILES	IC50 (Protein kinase C (PKC) [1])	IC50 [2]	IC50 (Protein kinase C (PKC) [3]) [µM]	also measured
COC(=O)c1cc(OCc2ccccc2)c(OCc2ccccc2)c(OCc2ccccc2)c1-c1c(C(=O)OC)cc(OCc2ccccc2)c(OCc2ccccc2)c1OCc1ccccc1	180 µM and 131 µM and > 218 µM	–	–	–
Oc1cc2c(c(O)c1O)-c1c(cc(O)c(O)c1O)COC2	32 µM and 28 µM and 43 µM	31 µM and 29 µM and > 218 µM	54	IC50 [4]: 42 µM and 44 µM; IC50 [5]: 34 µM and 30 µM; IC50 [6]: 37 µM
O=C(O[C@@H]1O[C@@H]2COC(=O)c3cc(O)c(O)c(O)c3-c3c(cc(O)c(O)c3O)C(=O)O[C@H]([C@H]1O)[C@@H]2O)c1cc(O)c(O)c(O)c1 [CORILAGIN]	20 µM	–	–	–
CCOC(=O)c1cc(OCc2ccccc2)c(OCc2ccccc2)c(OCc2ccccc2)c1-c1c(C(=O)OCC)cc(OCc2ccccc2)c(OCc2ccccc2)c1OCc1ccccc1	50 µM and 96 µM and 75 µM	19 µM	> 272	–
COc1c(OCc2ccccc2)c(OCc2ccccc2)cc(CO)c1-c1c(CO)cc(OCc2ccccc2)c(OCc2ccccc2)c1OC	> 218 µM	–	–	–
COC(=O)c1cc(O)c(O)c(O)c1-c1c(C(=O)OC)cc(O)c(O)c1O	> 218 µM	–	–	–
COc1c(OCc2ccccc2)c(OCc2ccccc2)cc2c1-c1c(cc(OCc3ccccc3)c(OCc3ccccc3)c1OC)C[N+]1(C2)Cc2cc(OCc3ccccc3)c(OCc3ccccc3)c(OC)c2-c2c(cc(OCc3ccccc3)c(OCc3ccccc3)c2OC)C1	87 µM	15 µM	> 272	–
OCc1cc(OCc2ccccc2)c(OCc2ccccc2)c(O)c1-c1c(CO)cc(OCc2ccccc2)c(OCc2ccccc2)c1O	> 218 µM	–	–	–
O=C(O[C@@H]1O[C@@H]2COC(=O)c3cc(O)c(O)c(O)c3-c3c(cc(O)c(O)c3O)C(=O)O[C@H]([C@H]1OC(=O)c1cc(O)c(O)c(O)c1)[C@@H]2OC(=O)c1cc(O)c(O)c(O)c1)c1cc(O)c(O)c(O)c1 [PUNICAFOLIN]	4 µM	> 218 µM	< 50	–
CCCCCCCCCCCCC/C=C/[C@@H](O)[C@@H](N)CO [SPHINGOSINE]	40 µM	–	23	–
COc1cc2c(c(OC)c1OC)-c1c(cc(OC)c(OC)c1OC)COC2	> 218 µM	–	–	–
O=C(O[C@@H]1OC2COC(=O)c3cc(O)c(O)c(O)c3-c3c(cc(O)c(O)c3O)C(=O)OC2C2OC(=O)c3cc(O)c(O)c(O)c3-c3c(cc(O)c(O)c3O)C(=O)OC21)c1cc(O)c(O)c(O)c1 (stereo not given in full)	3 µM	> 218 µM	< 50	–
CCOC(=O)c1cc(OCc2ccccc2)c(OCc2ccccc2)c(OC)c1-c1c(C(=O)OCC)cc(OCc2ccccc2)c(OCc2ccccc2)c1OC	94 µM	–	–	–
COCc1cc(O)c(O)c(O)c1-c1c(COC)cc(O)c(O)c1O	98 µM	> 218 µM	–	IC50 [5]: 50 µM; IC50 [6]: 43 µM
CCOC(=O)c1cc(O)c(O)c(O)c1-c1c(C(=O)OCC)cc(O)c(O)c1O	> 218 µM	–	–	–
COc1c(OCc2ccccc2)c(OCc2ccccc2)cc(C=O)c1-c1c(C=O)cc(OCc2ccccc2)c(OCc2ccccc2)c1OC	> 218 µM	–	–	–
COc1c(OCc2ccccc2)c(OCc2ccccc2)cc(CBr)c1-c1c(CBr)cc(OCc2ccccc2)c(OCc2ccccc2)c1OC	> 218 µM	–	–	–
O=C1OCC2O[C@@H](O)C3OC(=O)c4cc(O)c(O)c(O)c4-c4c(cc(O)c(O)c4O)C(=O)OC3C2OC(=O)c2cc(O)c(O)c(O)c2-c2c1cc(O)c(O)c2O (stereo not given in full)	4 µM	> 218 µM	< 50	–
O=Cc1cc(OCc2ccccc2)c(OCc2ccccc2)c(OCc2ccccc2)c1-c1c(C=O)cc(OCc2ccccc2)c(OCc2ccccc2)c1OCc1ccccc1	131 µM	–	–	–
c1ccc(COc2cc3c(c(OCc4ccccc4)c2OCc2ccccc2)-c2c(cc(OCc4ccccc4)c(OCc4ccccc4)c2OCc2ccccc2)C[N+]2(C3)Cc3cc(OCc4ccccc4)c(OCc4ccccc4)c(OCc4ccccc4)c3-c3c(cc(OCc4ccccc4)c(OCc4ccccc4)c3OCc3ccccc3)C2)cc1	131 µM	–	–	–
BrCc1cc(OCc2ccccc2)c(OCc2ccccc2)c(OCc2ccccc2)c1-c1c(CBr)cc(OCc2ccccc2)c(OCc2ccccc2)c1OCc1ccccc1	103 µM	–	–	–
c1ccc(COc2cc3c(c(OCc4ccccc4)c2OCc2ccccc2)-c2c(cc(OCc4ccccc4)c(OCc4ccccc4)c2OCc2ccccc2)COC3)cc1	180 µM	–	–	–
COC(=O)c1cc(OCc2ccccc2)c(OCc2ccccc2)c(OC)c1-c1c(C(=O)OC)cc(OCc2ccccc2)c(OCc2ccccc2)c1OC	97 µM	–	–	–
OCc1cc(OCc2ccccc2)c(OCc2ccccc2)c(OCc2ccccc2)c1-c1c(CO)cc(OCc2ccccc2)c(OCc2ccccc2)c1OCc1ccccc1	70 µM and 55 µM and 88 µM	21 µM	> 272	–

— ChEMBL document CHEMBL1127494, “New hexahydroxybiphenyl derivatives as inhibitors of protein kinase C” (J Med Chem, 1994)
